Source: ChEMBL document CHEMBL1152849, “Design, synthesis and AChE inhibitory activity of indanone and aurone derivatives” (Eur J Med Chem, 2009)
pIC50: −log10 of the molar value.

What was measured:
Butyrylcholinesterase = Butyrylcholinesterase (Rattus norvegicus, UniProt Q9JKC1); assay: Inhibition of BChE in rat serum after 15 mins by modified Ellman method; type: cell-free
Mus musculus [1] = assay: Cognitive enhancing effect against scopolamine-induced acquisition memory deficit in mouse assessed as escape latency at 2 mg/kg, intragastric gavage after 24 hrs by step-down passive avoidance test; type: functional
Procedure, shortened: (§1)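 Step-down passive avoidance in mice, 10 per group. In training, each mouse was placed on the platform and its latency to step down onto the grid with all four paws was recorded. It was shocked immediately on stepping down, and the session lasted 3 min. Memory was scored as step-down errors (times) and escape latency (s), each given as mean ± deviation.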

Mus musculus [2] = assay: Cognitive enhancing effect against scopolamine-induced acquisition memory deficit in mouse assessed as times of step-down at 2 mg/kg, intragastric gavage after 24 hrs by step-down passive avoidance test; type: functional; procedure, shortened: as §1
Acetylcholinesterase = biological target: T1, Acetylcholinesterase (Rattus norvegicus, UniProt P37136); assay: Inhibition of AChE in rat cortex after 15 mins by modified Ellman method
T1 sequence (P37136 whole entry): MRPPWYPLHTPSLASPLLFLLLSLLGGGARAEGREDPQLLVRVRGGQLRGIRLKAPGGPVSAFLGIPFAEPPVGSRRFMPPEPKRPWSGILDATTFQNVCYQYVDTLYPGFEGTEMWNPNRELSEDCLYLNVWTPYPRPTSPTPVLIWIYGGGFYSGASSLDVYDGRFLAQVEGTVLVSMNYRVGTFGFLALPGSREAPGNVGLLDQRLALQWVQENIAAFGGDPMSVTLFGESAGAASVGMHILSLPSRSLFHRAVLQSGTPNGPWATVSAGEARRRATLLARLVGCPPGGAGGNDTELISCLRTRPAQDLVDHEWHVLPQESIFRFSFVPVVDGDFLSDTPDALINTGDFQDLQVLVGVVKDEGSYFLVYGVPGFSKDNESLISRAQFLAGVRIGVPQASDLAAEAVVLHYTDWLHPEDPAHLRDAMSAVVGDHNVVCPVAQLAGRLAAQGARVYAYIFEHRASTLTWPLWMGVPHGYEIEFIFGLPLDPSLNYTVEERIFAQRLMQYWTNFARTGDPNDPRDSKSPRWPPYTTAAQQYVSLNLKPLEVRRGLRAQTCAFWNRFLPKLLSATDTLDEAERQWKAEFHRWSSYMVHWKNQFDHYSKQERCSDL

Mus musculus [3] = assay: Cognitive enhancing effect against scopolamine-induced acquisition memory deficit in mouse assessed as times of step-down at 10 mg/kg, intragastric gavage after 24 hrs by step-down passive avoidance test; type: functional; procedure, shortened: as §1
Mus musculus [4] = assay: Cognitive enhancing effect against scopolamine-induced acquisition memory deficit in mouse assessed as times of step-down at 5 mg/kg, intragastric gavage after 24 hrs by step-down passive avoidance test; type: functional; procedure, shortened: as §1
Mus musculus [5] = assay: Cognitive enhancing effect against scopolamine-induced acquisition memory deficit in mouse assessed as escape latency at 10 mg/kg, intragastric gavage after 24 hrs by step-down passive avoidance test; type: functional; procedure, shortened: as §1
Mus musculus [6] = assay: Cognitive enhancing effect against scopolamine-induced acquisition memory deficit in mouse assessed as escape latency at 5 mg/kg, intragastric gavage after 24 hrs by step-down passive avoidance test; type: functional; procedure, shortened: as §1

Sequence of Butyrylcholinesterase (Q9JKC1 whole entry): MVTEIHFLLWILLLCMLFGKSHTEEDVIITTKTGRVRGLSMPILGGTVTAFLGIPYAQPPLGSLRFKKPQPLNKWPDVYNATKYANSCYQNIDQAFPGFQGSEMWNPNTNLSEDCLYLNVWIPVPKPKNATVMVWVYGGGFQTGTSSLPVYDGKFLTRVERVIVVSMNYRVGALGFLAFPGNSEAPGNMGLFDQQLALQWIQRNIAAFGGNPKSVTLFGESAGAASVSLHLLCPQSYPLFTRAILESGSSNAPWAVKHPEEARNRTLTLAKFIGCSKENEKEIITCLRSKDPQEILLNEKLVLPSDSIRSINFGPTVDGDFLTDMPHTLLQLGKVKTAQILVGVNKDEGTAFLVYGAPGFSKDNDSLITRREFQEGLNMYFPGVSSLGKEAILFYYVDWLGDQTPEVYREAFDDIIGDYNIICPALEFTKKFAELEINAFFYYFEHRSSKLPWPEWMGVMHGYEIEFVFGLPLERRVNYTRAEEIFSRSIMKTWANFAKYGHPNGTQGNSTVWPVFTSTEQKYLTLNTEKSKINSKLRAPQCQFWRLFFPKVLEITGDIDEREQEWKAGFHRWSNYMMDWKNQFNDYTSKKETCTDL

Structure (SMILES) | pIC50 (Butyrylcholinesterase) | pIC50 (Acetylcholinesterase) | further results
COc1cc2c(cc1OC)C(=O)C(Cc1ccc(CN(C)C)cc1)C2 (stereo not drawn) | 4.39 | – | –
CCN(C)C(=O)Oc1cccc([C@H](C)N(C)C)c1 [RIVASTIGMINE] | – | – | Activity (Mus musculus [1]): 73 s; Activity (Mus musculus [2]): 2
COc1cc2c(cc1OC)C(=O)C(Cc1ccc(CN3CCCC3)cc1)C2 (stereo not drawn) | 4.48 | 6.82 | –
CCN(C)Cc1cccc(CC2Cc3cc(OC)c(OC)cc3C2=O)c1 (stereo not drawn) | 4.73 | 6.16 | –
COc1cc2c(cc1OC)C(=O)C(Cc1cccc(CN(C)C)c1)C2 (stereo not drawn) | 4.60 | 5.43 | –
COc1cc2c(cc1OC)C(=O)C(Cc1ccc(CN3CCCCC3)cc1)C2 (stereo not drawn) | 4.32 | 6.92 | –
COc1cc2c(cc1OC)C(=O)/C(=C/c1cccc(CN3CCCC3)c1)O2 | 4.14 | 6.54 | –
COc1cc2c(cc1OC)C(=O)C(Cc1cccc(CN3CCCC3)c1)O2 (stereo not drawn) | 4.24 | 5.15 | –
CCN(C)Cc1cccc(/C=C2\Oc3cc(OC)c(OC)cc3C2=O)c1 | 4.63 | 6.15 | –
COc1cc2c(cc1OC)C(=O)/C(=C/c1ccc(CN3CCCC3)cc1)O2 | 4.44 | 6.80 | –
COc1cc2c(cc1OC)C(=O)C(Cc1cccc(CN3CCCCC3)c1)O2 (stereo not drawn) | 4.01 | 6.62 | –
COc1cc2c(cc1OC)C(=O)C(Cc1cccc(CN3CCCCC3)c1)C2 (stereo not drawn) | 4.15 | 6.18 | –
COc1cc2c(cc1OC)C(=O)/C(=C/c1ccc(CN3CCCC3)cc1)C2 | 4.58 | 7.35 | –
COc1cc2c(cc1OC)C(=O)C(Cc1cccc(CN3CCCC3)c1)C2 (stereo not drawn) | 4.37 | 5.59 | –
COc1cc2c(cc1OC)C(=O)/C(=C/c1ccc(CN3CCCCC3)cc1)C2 | 4.07 | 7.00 | –
CCN(C)Cc1ccc(/C=C2\Cc3cc(OC)c(OC)cc3C2=O)cc1 | 4.70 | 6.57 | –
CCN(C)Cc1cccc(CC2Oc3cc(OC)c(OC)cc3C2=O)c1 (stereo not drawn) | 4.59 | 5.81 | –

Structure (SMILES) | pIC50 (Butyrylcholinesterase) | pIC50 (Acetylcholinesterase) | further results
COc1cc2c(cc1OC)C(=O)C(CC1CCN(Cc3ccccc3)CC1)C2 (stereo not drawn) [DONEPEZIL] | – | – | Activity (Mus musculus [1]): 75 s; Activity (Mus musculus [2]): 1.9
COc1cc2c(cc1OC)C(=O)C(Cc1ccc(CN3CCCC3)cc1)O2 (stereo not drawn) | 4.30 | 6.21 | –
CCN(CC)Cc1ccc(/C=C2\Cc3cc(OC)c(OC)cc3C2=O)cc1 | 4.09 | 7.46 | Activity (Mus musculus [3]): 1.6; Activity (Mus musculus [1]): 47 s; Activity (Mus musculus [2]): 2.67; Activity (Mus musculus [4]): 2; Activity (Mus musculus [5]): 60 s; Activity (Mus musculus [6]): 55 s
CCN(CC)Cc1ccc(CC2Oc3cc(OC)c(OC)cc3C2=O)cc1 (stereo not drawn) | 4.79 | 6.36 | –
CCN(CC)Cc1cccc(/C=C2\Cc3cc(OC)c(OC)cc3C2=O)c1 | 4.15 | 6.36 | –
CCN(C)Cc1ccc(CC2Cc3cc(OC)c(OC)cc3C2=O)cc1 (stereo not drawn) | 4.46 | 6.42 | –
COc1cc2c(cc1OC)C(=O)/C(=C/c1cccc(CN3CCCCC3)c1)O2 | 4.35 | 7.09 | –
CCN(CC)Cc1ccc(/C=C2\Oc3cc(OC)c(OC)cc3C2=O)cc1 | 4.32 | 6.85 | –
CCN(CC)Cc1cccc(/C=C2\Oc3cc(OC)c(OC)cc3C2=O)c1 | 4.19 | 5.93 | –
COc1cc2c(cc1OC)C(=O)/C(=C/c1cccc(CN3CCCCC3)c1)C2 | 4.26 | 6.80 | –
CCN(CC)Cc1cccc(CC2Cc3cc(OC)c(OC)cc3C2=O)c1 (stereo not drawn) | 4.49 | 5.83 | –
COc1cc2c(cc1OC)C(=O)/C(=C/c1cccc(CN(C)C)c1)C2 | 4.05 | 5.67 | –
COc1cc2c(cc1OC)C(=O)/C(=C/c1ccc(CN(C)C)cc1)C2 | 3.50 | 6.38 | –
COc1cc2c(cc1OC)C(=O)/C(=C/c1cccc(CN3CCCC3)c1)C2 | 4.38 | 6.62 | –
CCN(CC)Cc1cccc(CC2Oc3cc(OC)c(OC)cc3C2=O)c1 (stereo not drawn) | 4.42 | 5.97 | –
CCN(CC)Cc1ccc(CC2Cc3cc(OC)c(OC)cc3C2=O)cc1 (stereo not drawn) | 4.93 | 6.54 | –
CCN(C)Cc1cccc(/C=C2\Cc3cc(OC)c(OC)cc3C2=O)c1 | 4.43 | 6.31 | –
